One molecule from ChEMBL document CHEMBL1138216, “Design and synthesis of novel derivatives of the muscarinic agonist tetra(ethylene glycol)(3-methoxy-1,2,5-thiadiazol-4-yl) [3-(1-methyl-1,2,5,6-tetrahydropyrid-3-yl)-1,2,5-thiadiazol-4-yl] ether (CDD-0304): effects of structural modifications on the binding and activity at muscarinic receptor …” (J Med Chem, 2006) can be followed below.

Activity calls are given as the source filed them. No cut-off for these calls is given here.

Assay [1] addresses T1, Muscarinic acetylcholine receptor M4 (Homo sapiens, UniProt P08173).
T1 sequence (P08173 whole entry): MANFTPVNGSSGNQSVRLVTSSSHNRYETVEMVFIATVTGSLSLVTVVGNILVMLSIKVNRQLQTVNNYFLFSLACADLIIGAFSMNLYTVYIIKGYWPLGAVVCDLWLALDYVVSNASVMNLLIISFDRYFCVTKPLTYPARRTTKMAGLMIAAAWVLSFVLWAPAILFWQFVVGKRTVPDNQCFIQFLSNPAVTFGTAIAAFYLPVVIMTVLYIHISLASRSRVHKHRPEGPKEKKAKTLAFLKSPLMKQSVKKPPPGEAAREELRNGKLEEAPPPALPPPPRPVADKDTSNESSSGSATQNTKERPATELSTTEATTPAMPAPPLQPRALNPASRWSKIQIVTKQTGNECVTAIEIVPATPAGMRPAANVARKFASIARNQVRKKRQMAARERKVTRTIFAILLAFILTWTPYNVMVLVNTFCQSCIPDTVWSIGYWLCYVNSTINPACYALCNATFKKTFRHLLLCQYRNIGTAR
In words: Activity at human M4 receptor assessed as inhibition of forskolin-stimulated cAMP accumulation. In kind it is functional. A general note: cAMP levels reflect the balance of adenylyl cyclase and phosphodiesterase activity.

Assay [2] deals with T2, Muscarinic acetylcholine receptor M1/M5 chimeric protein (Homo sapiens, UniProt P08912+P11229).
T2 sequence (P11229 whole entry): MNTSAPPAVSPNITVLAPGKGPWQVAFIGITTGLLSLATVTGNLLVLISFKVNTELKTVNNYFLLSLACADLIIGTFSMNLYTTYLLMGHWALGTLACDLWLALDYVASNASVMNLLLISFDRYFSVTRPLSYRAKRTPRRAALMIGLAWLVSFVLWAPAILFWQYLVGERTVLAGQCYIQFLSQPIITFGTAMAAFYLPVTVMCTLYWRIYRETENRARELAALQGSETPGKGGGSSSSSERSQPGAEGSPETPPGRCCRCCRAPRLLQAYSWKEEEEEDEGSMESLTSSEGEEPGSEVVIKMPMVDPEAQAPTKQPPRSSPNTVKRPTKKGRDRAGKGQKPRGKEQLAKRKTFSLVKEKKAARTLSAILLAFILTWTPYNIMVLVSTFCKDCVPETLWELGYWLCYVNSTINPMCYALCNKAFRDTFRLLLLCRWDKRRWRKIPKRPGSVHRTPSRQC
T2 sequence (P08912 whole entry): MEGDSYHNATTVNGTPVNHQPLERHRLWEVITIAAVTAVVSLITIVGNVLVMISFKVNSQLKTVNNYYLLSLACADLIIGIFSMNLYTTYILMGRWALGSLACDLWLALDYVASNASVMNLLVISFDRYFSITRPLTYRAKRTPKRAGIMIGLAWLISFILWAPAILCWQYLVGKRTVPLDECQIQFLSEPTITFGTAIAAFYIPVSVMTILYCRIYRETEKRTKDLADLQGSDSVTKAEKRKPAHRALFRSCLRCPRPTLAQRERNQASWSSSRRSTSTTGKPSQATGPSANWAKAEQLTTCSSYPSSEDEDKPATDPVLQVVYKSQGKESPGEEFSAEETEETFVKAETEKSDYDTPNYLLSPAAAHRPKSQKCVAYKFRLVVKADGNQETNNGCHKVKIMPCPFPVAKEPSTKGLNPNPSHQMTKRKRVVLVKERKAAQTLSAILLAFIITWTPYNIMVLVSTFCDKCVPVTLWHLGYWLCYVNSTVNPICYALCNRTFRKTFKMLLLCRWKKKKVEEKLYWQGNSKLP
Put plainly: Inhibition of [3H](R)-QNB binding to human M1/M5(o2o3) chimeric receptor expressed in A9 L cells. The class given is cell-based, A9L.

The test system of the next assay is Rattus norvegicus. In words: Antipsychotic activity in Sprague-Dawley rat assessed as ability to reverse apomorphine effect on prepulse inhibition of the startle response at 1 mg/kg, sc. In kind it is functional, organism-based. Further details: dose 1 mg/kg. Put shortly:
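Male Sprague-Dawley rats, 250-300 g, habituated a day before. Drug in water or saline sc (1 mL/kg) 25 min, apomorphine 1.0 mg/kg 5 min pre-test; muscarinic agonists 0.1-3 mg/kg. Session of 15 each pulse-alone (120 dB, 100 ms) and pulse preceded 200 ms by 20 ms prepulse 12 dB above 70 dB background; 12 rats/group; %PPI calculated.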

One may read the IC50 as the concentration that gives 50% inhibition. As usually defined, the Ki is the dissociation constant of the complex between target and ligand, obtained from inhibition or displacement. Read a low Ki as tighter binding. `COc1nsnc1OCCOCCOCCOCCOc1nsnc1C1=CCCN(C)C1`: the IC50 in assay [1] is 12.6 nM. In assay [2], this molecule showed a Ki of 316 nM. In addition, in the assay with Rattus norvegicus, the result was Active.
